In ChEMBL document CHEMBL3227985, “N-Alkylated 2-aminotetralins: central dopamine-receptor stimulating activity” (J Med Chem, 1979):
Active and inactive are the calls of the source. The calls are words filed in the database; no cut-off is given here.

Tests used:
Rattus norvegicus [1] = assay: Central serotonin receptor stimulating activity in Sprague-Dawley rat assessed as reduction in 5-HTP accumulation in limbic region of brain at 2 umol/kg, sc by spectrophotometric method; assay type: functional, organism-based; conditions: Limbic system
Summary of the method: (§1)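 Male Sprague-Dawley rats (200-350 g), reserpinized. Compounds dissolved in saline immediately before use, neutral pH, 10 mL/kg, given sc over a dose range. Aromatic-L-amino-acid decarboxylase inhibited (100 mg/kg). Dopa and 5-HTP accumulation measured spectrophotometrically in striatum, limbic forebrain and remaining hemispheral portions. ED50 = dose giving 50% of maximal reduction versus control portions, estimated from dose-response curves. Experiments run 9–12 a.m.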

Rattus norvegicus [2] = assay: Central dopamine receptor stimulating activity in Sprague-Dawley rat assessed as reduction in DOPA accumulation in limbic region of brain at 2 umol/kg, sc by spectrophotometric method; assay type: functional; conditions: Limbic system; summary of the method: as §1
Rattus norvegicus [3] = assay: Central noradrenaline receptor stimulating activity in Sprague-Dawley rat assessed as reduction in DOPA accumulation in hemispheral portion of cerebrum at 2 umol/kg, sc by spectrophotometric method; assay type: functional, organism-based; summary of the method: as §1
Rattus norvegicus [4] = assay: Toxicity in sc dosed Sprague-Dawley rat assessed as gross behaviour at ED50; assay type: organism-based; conditions: in vivo
Rattus norvegicus [5] = assay: Central serotonin receptor stimulating activity in Sprague-Dawley rat assessed as reduction in 5-HTP accumulation in hemispheral portion of cerebrum at 2 umol/kg, sc by spectrophotometric method; assay type: functional, organism-based; summary of the method: as §1
Rattus norvegicus [6] = assay: Central serotonin receptor stimulating activity in Sprague-Dawley rat assessed as reduction in 5-HTP accumulation in striatum of brain at 2 umol/kg, sc by spectrophotometric method; assay type: functional, organism-based; summary of the method: as §1
Rattus norvegicus [7] = assay: Central dopamine receptor stimulating activity in Sprague-Dawley rat assessed as reduction in DOPA accumulation in striatum of brain at 2 umol/kg, sc by spectrophotometric method; assay type: functional; summary of the method: as §1
Rattus norvegicus [8] = assay: Central dopamine receptor stimulating activity in reserpenized Sprague-Dawley rat assessed as latency period of motor activity at 2 umol/kg, sc measured 6 hrs post-reserpine challenge by motility meter analysis; assay type: functional
Summary of the method: (§2)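 Male Sprague-Dawley rats (200-350 g) given reserpine 10 mg/kg ip 6 h before testing. Drug in saline, 2 µmol/kg sc in the neck. Rats then placed singly in photocell motility meters. Counts recorded per 5-min period until effect ceased (<10 counts/5 min), giving duration and AUC. Means of four to six recordings. Testing 1–6 p.m.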

Rattus norvegicus [9] = assay: Central dopamine receptor stimulating activity in reserpenized Sprague-Dawley rat assessed as duration of action of motor activity at 2 umol/kg, sc measured 6 hrs post-reserpine challenge by motility meter analysis; assay type: functional; summary of the method: as §2

| SMILES | Activity (Rattus norvegicus [1]) | ED50 (Rattus norvegicus [2]) [µmol/kg] | Activity (Rattus norvegicus [3]) | Activity (Rattus norvegicus [4]) | Activity (Rattus norvegicus [5]) | Activity (Rattus norvegicus [6]) | ED50 (Rattus norvegicus [7]) [µmol/kg] | Time (Rattus norvegicus [8]) [min] | Time (Rattus norvegicus [9]) [min] |
| --- | --- | --- | --- | --- | --- | --- | --- | --- | --- |
| CCCN(CCC)C1CCc2c(ccc(OC)c2OC)C1.Cl (stereo not drawn) | inactive | 0.057 | inactive | Non-toxic | inactive | inactive | 0.058 |  |  |
| Br.CCCCNC1CCc2c(O)cccc2C1 (stereo not drawn) | inactive | > 5 | inactive | Non-toxic | inactive | inactive |  |  |  |
| Br.CCCN(C)C1CCc2c(O)cccc2C1 (stereo not drawn) | inactive | 0.023 | inactive | Non-toxic | inactive | inactive | 0.029 | 0 | 73 |
| CCCN(C)C1CCc2c(cccc2OC)C1.Cl (stereo not drawn) | inactive | 0.12 | inactive | Non-toxic | inactive | inactive | 0.096 | 15 | 69 |
| CCCCN(CC)C1CCc2c(cccc2OC)C1.Cl (stereo not drawn) | inactive | 0.068 | inactive | Non-toxic | inactive | inactive | 0.079 | 16 | 140 |
| COc1cccc2c1CCC(N)C2.Cl (stereo not drawn) | inactive |  | inactive | Non-toxic | inactive | inactive |  |  |  |
| CCCN(C(C)C)C1CCc2c(cccc2OC)C1.Cl (stereo not drawn) | inactive |  | inactive | Non-toxic | inactive | inactive |  |  |  |
| CCCCN(CCC)C1CCc2c(cccc2OC)C1.Cl (stereo not drawn) | inactive | 0.04 | inactive | Non-toxic | inactive | inactive | 0.036 | 14 | 106 |
| CCCN(CCc1ccccc1)C1CCc2c(cccc2OC)C1.Cl (stereo not drawn) | inactive | 0.29 | inactive | Non-toxic | inactive | inactive | 0.24 |  |  |
| Br.CCCCN(CCCC)C1CCc2c(O)cccc2C1 (stereo not drawn) | inactive | 2.9 | inactive | Non-toxic | inactive | inactive | 2.7 |  |  |
| CCCCCNC1CCc2c(cccc2OC)C1.Cl (stereo not drawn) | inactive |  | inactive | Non-toxic | inactive | inactive |  |  |  |
| COc1cccc2c1CCC(NC(C)C)C2.Cl (stereo not drawn) | inactive | > 5 | inactive | Non-toxic | inactive | inactive |  |  |  |
| Br.CCCCCN(C)C1CCc2c(O)cccc2C1 (stereo not drawn) | inactive | 0.37 | inactive | Non-toxic | inactive | inactive | 0.28 |  |  |
| Br.Oc1cccc2c1CCC(N1CCCCC1)C2 (stereo not drawn) | inactive | > 5 | inactive | Non-toxic | inactive | inactive |  |  |  |
| CCN(CC)C1CCc2c(cccc2OC)C1.Cl (stereo not drawn) | inactive |  | inactive | Non-toxic | inactive | inactive |  |  |  |
| CCCNC1CCc2c(cccc2OC)C1.Cl (stereo not drawn) | inactive | 0.37 | inactive | Non-toxic | inactive | inactive | 0.43 |  |  |
| COc1cccc2c1CCC(N1CCCCC1)C2.Cl (stereo not drawn) | inactive |  | inactive | Non-toxic | inactive | inactive |  |  |  |
| CCNC1CCc2c(cccc2OC)C1.Cl (stereo not drawn) | inactive |  | inactive | Non-toxic | inactive | inactive |  |  |  |
| CCCCN(CCCC)C1CCc2c(cccc2OC)C1.Cl (stereo not drawn) | inactive |  | inactive | Non-toxic | inactive | inactive |  |  |  |
| CCN(C)C1CCc2c(cccc2OC)C1.Cl (stereo not drawn) | inactive |  | inactive | Non-toxic | inactive | inactive |  |  |  |
| Br.CC(C)NC1CCc2c(O)cccc2C1 (stereo not drawn) | inactive | > 5 | inactive | Non-toxic | inactive | inactive |  |  |  |
| CCCCCN(C)C1CCc2c(cccc2OC)C1.Cl (stereo not drawn) | inactive |  | inactive | Non-toxic | inactive | inactive |  |  |  |
| COc1cccc2c1CCC(N(C)C)C2.Cl (stereo not drawn) | inactive |  | inactive | Non-toxic | inactive | inactive |  |  |  |
| CNC1CCc2c(cccc2OC)C1.Cl (stereo not drawn) | inactive |  | inactive | Non-toxic | inactive | inactive |  |  |  |
| Br.CNC1CCc2c(O)cccc2C1 (stereo not drawn) | inactive | 1.1 | inactive | Non-toxic | inactive | inactive | 1.2 |  |  |
| Br.CCCCCNC1CCc2c(O)cccc2C1 (stereo not drawn) | inactive | > 5 | inactive | Non-toxic | inactive | inactive |  |  |  |
| Br.CN(C)C1CCc2c(O)cccc2C1 (stereo not drawn) | inactive | 0.39 | inactive | Non-toxic | inactive | inactive | 0.19 |  |  |
| CCCN(CC(C)(C)C)C1CCc2c(cccc2OC)C1.Cl (stereo not drawn) | inactive | 0.19 | inactive | Non-toxic | inactive | inactive | 0.19 |  |  |
| CCCCNC1CCc2c(cccc2OC)C1.Cl (stereo not drawn) | inactive |  | inactive | Non-toxic | inactive | inactive |  |  |  |
| Br.NC1CCc2c(O)cccc2C1 (stereo not drawn) | inactive | > 5 | inactive | Non-toxic | inactive | inactive |  |  |  |
